In ChEMBL document CHEMBL1129975, “Depsides and depsidones as inhibitors of HIV-1 integrase: discovery of novel inhibitors through 3D database searching” (J Med Chem, 1997) one finds IC50 data, which are given here for 35 molecules.

What is called IC50 is the concentration needed to halve the response being measured.

Experiment [1] deals with T1, Human immunodeficiency virus type 1 integrase (Human immunodeficiency virus 1, UniProt Q7ZJM1). As to the kind of experiment: Inhibitory concentration of compound against 3'-processing of HIV-1 integrase in experiment 1&2. The method, boiled down:
(§1)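 Purified recombinant HIV-1 integrase (200 nM final) preincubated with inhibitor for 30 min at 30 °C. Buffer: 25 mM MOPS pH 7.2, 7.5 mM MnCl2, 50 mM NaCl, 10% DMSO, 10% glycerol, 0.1 mg/mL BSA. Then 20 nM 5′-32P-labelled 21-mer blunt-end U5 LTR duplex was added for 1 h. Products were resolved on a denaturing 20% polyacrylamide/urea gel. IC50 was read from a percent-inhibition versus concentration plot.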

The target of experiment [2] is T1, Human immunodeficiency virus type 1 integrase. The experiment in a line: Inhibitory concentration of compound against strand transfer of HIV-1 integrase in experiment 1&2. The method, boiled down:
as §1

Experiment [3] shares this target. The experiment in a line: Inhibitory concentration of compound against 3'-processing of HIV-1 integrase in experiment 2.
The target is the same in experiment [4]. As to the kind of experiment: Inhibitory concentration of compound against 3'-processing of HIV-1 integrase in experiment 1.
For experiment [5] the target is unchanged. The experiment in a line: Inhibitory concentration of compound against strand transfer of HIV-1 integrase in experiment 1.
The target is the same in experiment [6]. The experiment in a line: Inhibitory concentration of compound against strand transfer of HIV-1 integrase in experiment 2.
The target is the same in experiment [7]. The experiment in a line: Inhibitory concentration of compound against disintegration (reversal of strand transfer)of HIV-1 integrase. The method, boiled down: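 Disintegration run under the integrase assay conditions (200 nM enzyme preincubated 30 min at 30 °C in MnCl2/MOPS buffer, then 1 h with substrate). Substrate was a Y-shaped branched oligonucleotide mimicking a strand transfer product, 32P-labelled at the 5′ end of its 15-mer. The core-truncated mutant IN50-212 was used as enzyme. The 30-mer product was resolved on a denaturing 20% gel. IC50 was taken from a percent-inhibition plot.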

The target of experiment [8] is T2, Human immunodeficiency virus type 2 integrase (Human immunodeficiency virus 2, UniProt P89582).
T2 sequence (P89582 whole entry): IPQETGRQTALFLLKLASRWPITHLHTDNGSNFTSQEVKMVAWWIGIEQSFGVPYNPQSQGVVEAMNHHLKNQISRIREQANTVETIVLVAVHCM
The experiment in a line: Inhibitory concentration of compound against 3' processing of HIV-2 integrase. The method, boiled down: (§2)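 Integrase (200 nM final) preincubated with inhibitor for 30 min at 30 °C in pH 7.2 MOPS/HEPES buffer with 7.5 mM MnCl2, 10% DMSO, BSA and 2-mercaptoethanol. Then 20 nM 5′-32P-labeled 21-mer U5 LTR duplex was added for 1 h. Quenched with formamide/EDTA dye and run on denaturing 20% PAGE. IC50 read from a plot of % inhibition against drug concentration.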

In experiment [9] the target is T2, Human immunodeficiency virus type 2 integrase. As to the kind of experiment: Inhibitory concentration of compound against strand transfer of HIV- integrase. The method, boiled down: as §2
For experiment [10] the target is unchanged. The experiment in a line: Inhibitory concentration of compound against 3'-processing of HIV-2 integrase.
Experiment [11] shares this target.
Experiment [12] has the same target. The experiment in a line: Inhibitory concentration of compound against strand transfer of HIV-2 integrase. The method, boiled down:
as §2

T1 sequence (Q7ZJM1 whole entry): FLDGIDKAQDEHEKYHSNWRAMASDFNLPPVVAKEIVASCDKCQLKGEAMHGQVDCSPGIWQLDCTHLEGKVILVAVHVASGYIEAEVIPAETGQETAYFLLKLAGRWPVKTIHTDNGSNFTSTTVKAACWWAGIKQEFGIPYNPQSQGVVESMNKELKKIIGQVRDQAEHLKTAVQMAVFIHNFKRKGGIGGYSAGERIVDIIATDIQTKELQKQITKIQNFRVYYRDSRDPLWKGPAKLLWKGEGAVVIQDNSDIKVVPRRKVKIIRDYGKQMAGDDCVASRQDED

For the molecule `Cc1cc(Cc2cc(C)c(O)c(C(=O)O)c2)cc(C(=O)O)c1O`, the IC50 in experiment [1] was found to be 61.8 µM; in experiment [2], 68.5 µM.

Consider `Cc1cc(C(c2cc(C)c(O)c(C(=O)O)c2)c2cc(C)c(O)c(C(=O)O)c2)cc(C(=O)O)c1O`, for which the IC50 is under 23.4 µM in [3], 20.4 µM in [4], 16.7 µM in experiment [5] and under 23.4 µM in experiment [6].

Consider `Cc1cc(C(O)(c2cc(C)c(O)c(C(=O)O)c2)c2cc(C)c(O)c(C(=O)O)c2)cc(C(=O)O)c1O`, for which the IC50 worked out at 32.8 µM in experiment [3], 35.8 µM in [4], 21.8 µM in [5] and 23 µM in experiment [6].

Regarding `CCN(CC)c1ccc(Cc2ccc(N(C)C)c(Cl)c2)cc1`, the IC50 in experiment [3] was 78.6 µM; in experiment [4], 61.8 µM; in [5], 45.8 µM; in [6], 38.6 µM.

Consider `CCCCCc1cc2cc(O)cc(Oc3c(O)cc(O)c(C(=O)O)c3CCCCC)c2c(=O)o1`, for which the results for the concentration for half-maximal inhibition (IC50) in experiment [7], in [4] and in [5] were 35 µM, 52.2 µM and 45.7 µM, respectively.

Turning to `CC(=O)C1=C(NNC(=O)c2ccccn2)[C@@]2(C)C(=CC1=O)Oc1c(C(C)=O)c(O)c(C)c(O)c12`, the IC50 in experiment [7] was 39 µM; in experiment [3], 60.8 µM; in experiment [4], 73 µM; in [5] it was 48.5 µM; in [6], 55 µM.

With `CCOC(=O)c1cnc(NCCCNc2ncc(C(=O)OCC)c(=O)[nH]2)[nH]c1=O`, the IC50 was 11.6 µM in experiment [3], 12.8 µM in [4], 16.7 µM in experiment [5] and 7.9 µM in experiment [6].

Take `O=[N+]([O-])c1cccc(/C=N/CCN2CCN(CC/N=C/c3cccc([N+](=O)[O-])c3O)C2c2cccc([N+](=O)[O-])c2O)c1O`: the IC50 was determined as 60.8 µM in experiment [3], 52.7 µM in experiment [4], 36.7 µM in experiment [5] and 49.5 µM in experiment [6].

`O=C(Nc1ccc(C(=O)O)c(O)c1)c1ccc(C(=O)Nc2ccc(O)c(C(=O)O)c2)cc1`: the IC50 in experiment [3] was 25.2 µM; in experiment [4] it was 23.6 µM; in experiment [5], 16.3 µM; in [6], 20 µM.

With `O=C(NO)c1cc(O)c(O)c(O)c1`, the IC50 in experiment [8] amounted to 1.6 µM; in experiment [3], 3.2 µM; in experiment [4], 1.1 µM; in experiment [5] it was 0.5 µM; in experiment [9], 1.6 µM; in experiment [6], 1.6 µM.

On to `O=C(NC(Cc1ccc(O)c(O)c1)C(=O)OCc1ccccc1)c1ccc([N+](=O)[O-])cc1` (stereo not given), for which the IC50 in [3] stood at 253 µM; in [4] it was 163 µM; in experiment [5] it was 55.4 µM; in experiment [6] it was 76.6 µM.

As for `Cc1c2cc(O)c(=O)cc-2oc2cc(O)c(O)cc12`, the IC50 in experiment [10] was found to be 2.3 µM; in experiment [3] it was 1.5 µM; in experiment [4], 1.1 µM; in experiment [11], 1.5 µM; in [5] it was 1.1 µM; in experiment [6], 0.9 µM.

For `Nc1cc(C(=O)O)c(-c2cc(O)c(N)cc2C(=O)O)cc1O`, the IC50 in [4] stood at 212 µM; in [5], 234 µM.

As to `COC(=O)c1c(C)c2c(c(C)c1O)OC(=O)c1c(C)cc(O)c(C=O)c1O2`, the values for the IC50 in experiment [1], in [7] and in experiment [2] were 5.4 µM, 26 µM and 4.4 µM, respectively.

With `O=C(/C=C/c1ccc(O)c(O)c1)O[C@H]1[C@H](O)C[C@](O)(C(=O)O)C[C@H]1OC(=O)/C=C/c1ccc(O)c(O)c1`, the IC50 in [10] is 0.5 µM; in experiment [3], 0.7 µM; in [4], 1.3 µM; in [5], 0.6 µM; in experiment [12], 0.5 µM; in experiment [6] it was 0.7 µM.

As to `COc1cc(C)c2c(c1C)OC(=O)c1c(C)c(Cl)c(O)c(C=O)c1O2`, the half-inhibitory concentration (IC50) in experiment [7] was 12.8 µM; in experiment [3], 2.7 µM; in [4] it was 2.2 µM; in [5], 1.6 µM; in experiment [6], 2.7 µM.

Regarding `O=C(O)c1ccccc1C(c1cc(Br)c(O)c(Br)c1)c1ccc(Br)c(O)c1Br` (stereo not given), the concentration for half-maximal inhibition (IC50) in [3] amounted to 25.6 µM; in experiment [4], 43.7 µM; in experiment [5] it was 38.8 µM; in experiment [6], 27.2 µM.

On to `Cc1ncc(COP(=O)(O)O)c(C2NC(C(=O)O)CS2)c1O` (stereo not given), for which the half-inhibitory concentration (IC50) in [3] is 75.1 µM; in experiment [4], 91.7 µM; in experiment [5], 93.4 µM; in experiment [6], 31.7 µM.

On to `Cc1cc(O)c(C=O)c2c1C(=O)Oc1c(C)c(O)c(C(=O)O)c(C)c1O2`, for which the results for the IC50 in experiment [1], in experiment [7] and in experiment [2] were 4.6 µM, 33.5 µM and 6.5 µM, respectively.

For the molecule `O=C(O)c1ccc(C(=O)O)c2c(C(=O)O)ccc(C(=O)O)c12`, the IC50 in [3] turned out to be 174 µM; in [4] it was 122 µM; in experiment [5], 176 µM; in experiment [6], 182 µM.

On to `O=C1OC2C(O)COC2(O)C1(O)Cc1cc(O)c(O)c(Br)c1Br` (stereo not given), for which the IC50 in [3] stood at 28.7 µM; in experiment [4], 64.7 µM; in [5], 50.2 µM; in experiment [6], 24.3 µM.

`O=C(O)c1cc(/N=N\c2ccccc2C(=O)O)ccc1O`: the IC50 in [3] was 211 µM; in experiment [4], 116 µM; in experiment [5] it was 116 µM; in [6] it was 224 µM.

For the molecule `O=C(c1ccc(O)cc1O)C1C(c2ccc(O)cc2)OC(c2ccc(O)cc2)C1C(=O)c1ccc(O)cc1O` (stereo not given), the IC50 in experiment [3] was found to be 169 µM; in experiment [4], 165 µM; in experiment [5] it was 143 µM; in [6], 129 µM.

As for `CCCCCc1cc(O)cc2c1Oc1cc(O)cc(C(=O)CCCC)c1C(=O)O2`, the IC50 came to 42.2 µM in experiment [3], 59.9 µM in experiment [4], 39.2 µM in [5] and 28.1 µM in [6].

As for `O=C1C(O)=C(c2ccccc2)C12CSC1(CS2)C(=O)C(O)=C1c1ccccc1` (stereo not given), the IC50 worked out at 60 µM in [3], 132 µM in [4], 172 µM in [5] and 54.8 µM in [6].

Consider `O=C(O)c1cnc2c(ccc3ncc(C(=O)O)c(O)c32)c1O`, for which the IC50 in [3] is 6.1 µM; in experiment [4], 7.6 µM; in experiment [5], 9.8 µM; in experiment [6] it was 6.1 µM.

Turning to `O=C(/C=C/c1ccc(O)c(O)c1)O[C@@H]1C[C@](O)(C(=O)O)C[C@@H](O)[C@H]1O` (single isomer, unassigned) [CHLOROGENIC ACID], the IC50 in experiment [3] worked out at 58.2 µM; in experiment [4], 87.8 µM; in experiment [5], 45.8 µM; in [6], 31.3 µM.

Turning to `CC(=O)C1=C(O)C=C2Oc3c(C(C)=O)c(O)c(C)c(O)c3[C@@]2(C)C1=O` [(+)-USNIC ACID], the IC50 in experiment [1] was determined as 126 µM; in [7], 133 µM; in [2], 124 µM.

As for `COC(=O)c1c(C)cc(OC(=O)c2c(C)cc(O)c(C=O)c2O)c(C)c1O` [ATRANORIN], the IC50 in experiment [7] was 128 µM; in experiment [3] it was 62.4 µM; in experiment [4] it was 61 µM; in [5] it was 36 µM; in [6], 44 µM.

Consider `C[C@@](O)(/C=C/[C@H]1CC=CC(=O)O1)[C@@H](C[C@@H](O)C=CC=C/C=C/CO)OP(=O)(O)O` [FOSTRIECIN], for which the IC50 in [3] was 118 µM; in experiment [4] it was 41.3 µM; in experiment [5], 12.8 µM; in [6], 52.7 µM.

Regarding `Cc1cc(O)c(C=O)c2c1C(=O)Oc1c(COC(=O)/C=C/C(=O)O)c(O)c(C(=O)O)c(C)c1O2` [FUMARPROTOCETRARIC ACID], the IC50 was determined as 4.9 µM in experiment [1], 4.6 µM in experiment [2] and 7.3 µM in experiment [6].

Consider `CCCCCC(=O)Cc1cc(O)cc2c1C(=O)Oc1cc(O)c(C(=O)O)c(CCCCC)c1O2` [PHYSODIC ACID], for which the IC50 was 38.5 µM in experiment [1], 32.5 µM in experiment [7] and 30.9 µM in experiment [2].

On to `COc1cc(C(=O)O)c2c(c1C)OC(=O)c1c(C)cc(O)c(C=O)c1O2` [PSOROMIC ACID], for which the IC50 in experiment [3] amounted to 15.1 µM; in experiment [4] it was 17 µM; in experiment [5], 5.3 µM; in [6], 12.3 µM.

For the molecule `Cc1cc(O)c(C=O)c2c1C(=O)Oc1c(CO)c(O)c3c(c1O2)C(O)OC3=O` (stereo not given) [SLAZINIC ACID], the IC50 was found to be 16 µM in experiment [3], 19 µM in experiment [4], 12.6 µM in experiment [5] and 6.2 µM in [6].

As to `COc1cc(C)c2c(c1C=O)Oc1c(c(C)c(O)c3c1C(O)OC3=O)OC2=O` (stereo not given) [STICTIC ACID], the IC50 was determined as 11.7 µM in experiment [7]; 2.9 µM in [3]; 4.4 µM in experiment [4]; 2.6 µM in experiment [5]; 1.9 µM in experiment [6].
